# In ChEMBL document CHEMBL4017509, “A Dual Modulator of Farnesoid X Receptor and Soluble Epoxide Hydrolase To Counter Nonalcoholic Steatohepatitis” (J Med Chem, 2017):
# Active and inactive are the calls of the source. No cut-off for these calls is given here.
# Assays:
# Liver [1] = experiment: Drug metabolism in Sprague-Dawley rat liver microsomes assessed as 4-tert-butyl-N-(2-chloro-4-(methylsulfonamido)benzyl)-3-hydroxybenzamide formation at 10 uM preincubated with NADPH regenerating system for 5 mins followed by addition of liver microsomes by LC-MS/MS method; format: ADME, microsome
# [2] = target: T1, Bifunctional epoxide hydrolase 2 (Homo sapiens) (UniProt P34913); experiment: Inhibition of sEH in human HepG2 cells assessed as NF-kappaB mRNA expression at 1 uM after 8 to 16 hrs by SYBR green based qRT-PCR analysis relative to DMSO control; format: cell-based
# T1 sequence (whole entry): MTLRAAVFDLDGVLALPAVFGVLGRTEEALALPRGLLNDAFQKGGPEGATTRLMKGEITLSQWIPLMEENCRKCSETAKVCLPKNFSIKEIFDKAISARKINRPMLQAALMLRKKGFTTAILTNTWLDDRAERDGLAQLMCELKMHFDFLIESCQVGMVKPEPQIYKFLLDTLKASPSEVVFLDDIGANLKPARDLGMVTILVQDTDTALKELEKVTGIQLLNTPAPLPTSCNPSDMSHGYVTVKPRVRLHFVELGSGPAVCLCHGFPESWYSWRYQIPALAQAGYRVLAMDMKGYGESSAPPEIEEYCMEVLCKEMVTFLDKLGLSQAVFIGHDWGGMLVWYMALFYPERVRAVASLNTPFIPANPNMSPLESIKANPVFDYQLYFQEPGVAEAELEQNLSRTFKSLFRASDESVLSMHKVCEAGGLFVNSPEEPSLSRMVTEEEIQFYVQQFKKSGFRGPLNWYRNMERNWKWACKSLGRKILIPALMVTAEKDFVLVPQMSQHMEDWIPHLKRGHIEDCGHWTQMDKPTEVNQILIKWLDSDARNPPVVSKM
# Summary of the method: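 HepG2 cells treated with compound or 0.1% DMSO vehicle; NF-κB mRNA quantified by SYBR Green qRT-PCR, comparative ΔΔCt with GAPDH reference; expressed as % of vehicle (100%).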
# [3] = target: T2, Peroxisome proliferator-activated receptor gamma (Homo sapiens) (UniProt P37231); experiment: Transactivation of PPARgamma in human HepG2 cells assessed as CD36 mRNA expression at 10 uM after 8 to 16 hrs by SYBR green based qRT-PCR analysis relative to DMSO control; format: cell-based
# T2 sequence (whole entry): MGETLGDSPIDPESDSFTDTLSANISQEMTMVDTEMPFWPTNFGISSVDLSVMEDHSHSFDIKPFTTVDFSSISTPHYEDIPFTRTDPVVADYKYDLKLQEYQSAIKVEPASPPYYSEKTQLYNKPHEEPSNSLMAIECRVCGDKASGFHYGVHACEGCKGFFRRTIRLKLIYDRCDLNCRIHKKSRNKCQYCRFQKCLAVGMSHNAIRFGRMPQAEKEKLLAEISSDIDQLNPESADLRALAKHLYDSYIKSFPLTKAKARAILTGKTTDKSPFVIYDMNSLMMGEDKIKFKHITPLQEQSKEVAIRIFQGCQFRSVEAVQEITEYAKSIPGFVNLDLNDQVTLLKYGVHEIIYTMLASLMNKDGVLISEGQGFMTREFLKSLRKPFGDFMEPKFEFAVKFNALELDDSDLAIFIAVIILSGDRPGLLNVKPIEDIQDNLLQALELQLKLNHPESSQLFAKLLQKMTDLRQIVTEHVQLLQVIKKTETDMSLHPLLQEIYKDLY
# Summary of the method: (§1)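 HepG2 cells treated 8 or 16 h with compound or 0.1% DMSO, washed in cold PBS, RNA extracted; SYBR Green qRT-PCR in duplicate, ≥4 independent experiments (n = 3 for CD36/FAM3A). ΔΔCt method with GAPDH reference; expression as % of vehicle (100%). Pioglitazone 1 μM used as positive control for the PPARγ genes.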
# [4] = target: T3, Bile acid receptor (Homo sapiens) (UniProt Q96RI1); experiment: Transactivation of FXR in human HepG2 cells assessed as FGF19 mRNA expression at 1 uM after 8 to 16 hrs by SYBR green based qRT-PCR analysis relative to DMSO control; format: cell-based
# T3 sequence (whole entry): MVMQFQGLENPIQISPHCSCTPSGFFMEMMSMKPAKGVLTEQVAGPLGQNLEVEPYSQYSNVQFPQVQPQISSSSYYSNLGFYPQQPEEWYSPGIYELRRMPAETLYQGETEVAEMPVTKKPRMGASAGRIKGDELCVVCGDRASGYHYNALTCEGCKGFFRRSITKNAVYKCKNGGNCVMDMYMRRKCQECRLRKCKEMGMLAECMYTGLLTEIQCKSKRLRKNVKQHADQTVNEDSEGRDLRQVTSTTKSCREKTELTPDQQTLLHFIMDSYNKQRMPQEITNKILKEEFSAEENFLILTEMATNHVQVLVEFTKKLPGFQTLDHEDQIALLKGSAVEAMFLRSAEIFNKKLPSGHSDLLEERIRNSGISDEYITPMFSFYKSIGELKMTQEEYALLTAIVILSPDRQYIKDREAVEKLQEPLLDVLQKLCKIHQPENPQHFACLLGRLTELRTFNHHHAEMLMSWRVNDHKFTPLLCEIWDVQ
# Summary of the method: (§2)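 HepG2 cells incubated with test compound (0.1 and 1 μM) or 0.1% DMSO for 8 or 16 h, washed in cold PBS, RNA extracted; target mRNA by SYBR Green qRT-PCR, duplicate samples, ≥4 independent experiments; comparative ΔΔCt with GAPDH reference, vehicle set as 100%.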
# [5] = target: Retinoic acid receptor gamma (Homo sapiens) (UniProt P13631); experiment: Transactivation of human GAL4-fused RARgamma ligand binding domain expressed in […] cells at 10 uM after 12 to 14 hrs by dual-glo luciferase reporter gene assay; format: cell-based
# Summary of the method: (§3)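 HEK293T cells in DMEM/10% FCS, Opti-MEM before Lipofectamine LTX transfection with pFR-Luc reporter, pRL-SV40 and pFA-CMV GAL4–LBD plasmid. 5 h later compound in 0.1% DMSO, Opti-MEM, overnight (12−14 h). Dual luciferase; firefly/renilla ×1000 = RLU, fold over DMSO control; triplicates, ≥3 independent repeats.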
# [6] = target: T3, Bile acid receptor (Homo sapiens); experiment: Transactivation of FXR in human HepG2 cells assessed as BSEP mRNA expression at 1 uM after 8 to 16 hrs by SYBR green based qRT-PCR analysis relative to DMSO control; format: cell-based; summary of the method: as §2
# Liver [7] = experiment: Drug metabolism in Sprague-Dawley rat liver microsomes assessed as N-(4-Amino-2-chlorobenzyl)-4-(tert-butyl)benzamide formation at 10 uM preincubated with NADPH regenerating system for 5 mins followed by addition of liver microsomes by LC-MS/MS method; format: ADME, microsome
# [8] = target: T2, Peroxisome proliferator-activated receptor gamma (Homo sapiens); experiment: Transactivation of PPARgamma in human HepG2 cells assessed as FAM3A mRNA expression at 10 uM after 8 to 16 hrs by SYBR green based qRT-PCR analysis relative to DMSO control; format: cell-based; summary of the method: as §1
# [9] = target: Peroxisome proliferator-activated receptor delta (Homo sapiens) (UniProt Q03181); experiment: Transactivation of human GAL4-fused PPARdelta ligand binding domain expressed in […] cells at 10 uM after 12 to 14 hrs by dual-glo luciferase reporter gene assay; format: cell-based; summary of the method: as §3
# Peroxisome proliferator-activated receptor delta (Homo sapiens), sequence (Q03181 whole entry, the tested form may be a part): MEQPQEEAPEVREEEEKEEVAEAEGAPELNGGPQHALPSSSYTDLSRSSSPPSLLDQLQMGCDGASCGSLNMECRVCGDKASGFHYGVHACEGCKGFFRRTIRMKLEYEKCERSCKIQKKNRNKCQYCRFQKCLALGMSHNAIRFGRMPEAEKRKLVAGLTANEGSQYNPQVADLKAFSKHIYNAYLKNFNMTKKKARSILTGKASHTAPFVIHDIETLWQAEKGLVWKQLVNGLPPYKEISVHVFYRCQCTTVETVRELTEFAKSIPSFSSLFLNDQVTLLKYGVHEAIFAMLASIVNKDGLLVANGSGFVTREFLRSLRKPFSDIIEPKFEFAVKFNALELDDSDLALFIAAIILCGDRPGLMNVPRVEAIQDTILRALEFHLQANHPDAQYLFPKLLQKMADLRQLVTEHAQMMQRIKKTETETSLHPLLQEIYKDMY
# Retinoic acid receptor gamma (Homo sapiens), sequence (P13631 whole entry, the tested form may be a part): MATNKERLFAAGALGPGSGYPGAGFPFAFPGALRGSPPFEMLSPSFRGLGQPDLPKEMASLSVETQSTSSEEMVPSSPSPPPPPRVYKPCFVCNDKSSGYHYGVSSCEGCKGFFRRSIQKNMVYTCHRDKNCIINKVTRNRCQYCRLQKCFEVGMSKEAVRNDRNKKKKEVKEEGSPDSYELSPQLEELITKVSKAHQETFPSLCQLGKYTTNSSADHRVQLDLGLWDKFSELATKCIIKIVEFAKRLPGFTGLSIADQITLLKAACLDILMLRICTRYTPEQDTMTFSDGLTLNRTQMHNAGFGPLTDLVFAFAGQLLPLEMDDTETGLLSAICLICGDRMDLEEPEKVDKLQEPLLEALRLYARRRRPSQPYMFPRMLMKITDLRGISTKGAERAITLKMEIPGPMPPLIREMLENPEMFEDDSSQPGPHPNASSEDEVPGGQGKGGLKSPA
smiles,measurement,setting,value
CC(C)(C)c1ccc(C(=O)NCc2ccc(NS(C)(=O)=O)cc2Cl)cc1,Drug metabolism,Liver [1],Metabolite_Notdetected
same,inhibition,[2],17.6%
same,Activity,[3],129%
same,Activity,[4],325%
same,Activity,[5],inactive
same,Activity,[6],222%
same,Drug metabolism,Liver [7],Metabolite_Detected
same,Activity,[8],142%
same,Activity,[9],inactive
